The values that follow come from ChEMBL document CHEMBL1122242, “Phenylenebis(oxy)bis[2,2-dimethylpentanoic acid]s: agents that elevate high-density lipoproteins” (1983).

Holding throughout (type): functional
Assay [1] is filed under the species Rattus norvegicus. The assay is described as follows: Hypolipidemic effects(plasma cholesterol) in male rats. The gist of the method:
(§1)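 Male rats, 10 per group, fed 7 days on chow with 10% fat (5.5% added peanut oil), 1.5% cholesterol and 0.1% cholic acid. Oral gavage on days 4-7 in 4% acacia, usually 50 mg/kg daily. Fasted overnight, killed day 8, atrial blood into EDTA. Plasma cholesterol, TG and HDL cholesterol (after MnCl2/heparin precipitation) by Autoanalyzer. % change vs controls, Student's t test.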

Assay [2] is filed under the species Rattus norvegicus. The assay is described as follows: Hypolipidemic effects(plasma TG) in male rats. An outline of the steps: as §1
The species entered for assay [3] is Rattus norvegicus. Briefly: Hypolipidemic effects(liver weight) in male rats. An outline of the steps: as §1
The subject of assay [4] is Rattus norvegicus. The assay is described as follows: Hypolipidemic effects (high-density lipoprotein (HDL) cholesterol) in male rats;Compound was screening orally at 50 mg/Kg. The gist of the method: as §1
The test system of assay [5] is Rattus norvegicus. Briefly: Hypolipidemic effects (low-density lipoprotein (LDL) cholesterol) in male rats; Compound was screening orally at 50 mg/Kg. An outline of the steps:
as §1

Assay [6] relates to Rattus norvegicus. Briefly: Hypolipidemic effects (low-density lipoprotein (LDL) cholesterol) in male rats;Compound was screening orally at 50 mg/Kg. The gist of the method:
as §1

Assay [7] deals with Rattus norvegicus. Briefly: Hypolipidemic effects (high-density lipoprotein (HDL) cholesterol) in male rats; Compound was screening orally at 50 mg/Kg. An outline of the steps: as §1

In the case of `CCCC(=O)c1cc(OCCCC(C)(C)C(=O)OC)ccc1OCCCC(C)(C)C(=O)OC`, the Change in assay [1] was 39%; in assay [2], 0%; in assay [3], 34%; in assay [4], 1100%; in assay [5] it was -52%.

With `O=C(O)C1(CCCCOc2ccc(OCCCCC3(C(=O)O)CCC3)cc2)CCC1`, the Change in assay [1] is on record as -23%; in assay [6], -32%; in assay [2] it was 0%; in assay [3], 0%; in assay [4], 55%.

Take `CC(C)(CCCCCOc1cccc(OCCCCCC(C)(C)C(=O)O)c1)C(=O)O`: the Change is listed as -22% in assay [1]; 0% in assay [2]; 0% in assay [3]; 48% in assay [4]; -27% in assay [5].

`COC(=O)C(C)(C)CCCOc1ccc(C=N/N=C(/N)S)c(OCCCC(C)(C)C(=O)OC)c1`: the Change in assay [1] is listed as -60%; in assay [6], -83%; in assay [2] it was -50%; in assay [3], 38%; in assay [7], 280%.

On to `COC(=O)C(C)(C)CCCSc1ccc(Oc2ccc(SCCCC(C)(C)C(=O)OC)cc2)cc1`, for which the Change is on record as -29% in assay [1]; -31% in assay [6]; 0% in assay [2]; 4% in assay [3]; 0% in assay [7].

On to `CC(C)(CCCOc1ccc(OCCCC(C)(C)C(=O)O)c(CO)c1)C(=O)O`, for which the Change in assay [1] came out at 40%; in assay [6], 0%; in assay [2], 18%; in assay [3], 9%; in assay [7] it was 319%.

As for `CC(C)(CCOc1cccc(OCCC(C)(C)C(=O)O)c1)C(=O)O`, the Change in assay [1] was -28%; in assay [2], 240%; in assay [3], 17%; in assay [4], 383%; in assay [5], -46%.

As to `CC(C)(CCOc1ccc(Sc2ccc(OCCC(C)(C)C(=O)O)cc2)cc1)C(=O)O`, the Change was -25% in assay [1], -32% in assay [2], 0% in assay [3] and 46% in assay [4].

Regarding `CC(C)(CCCOc1ccc(OCCCC(C)(C)C(=O)O)cc1)C(=O)O`, the Change in assay [1] is -45%; in assay [2], 0%; in assay [7] it was 44%; in assay [4] it was 791%; in assay [5], -27%.

As to `CCCC(O)c1cc(OCCCC(C)(C)C(=O)O)ccc1OCCCC(C)(C)C(=O)O` (stereo not given), the Change in assay [1] is 61%; in assay [6] it was -45%; in assay [2], 0%; in assay [3], 37%; in assay [7], 1292%.

With `CC(C)(CCOc1ccc(OCCC(C)(C)C(=O)O)c(Cl)c1)C(=O)O`, the Change in assay [1] is -62%; in assay [2] it was -32%; in assay [3], 13%; in assay [4], 348%.

As for `CC(C)(CCCOc1cc(Cl)c(OCCCC(C)(C)C(=O)O)cc1Cl)C(=O)O`, the Change in assay [1] is given as -55%; in assay [2], 35%; in assay [3], 41%; in assay [4] it was 384%.

With `COC(=O)C(C)(C)CCCOc1ccc(OCCCC(C)(C)C(=O)OC)c(/C=N/NC(N)=O)c1`, the Change in assay [1] was -28%; in assay [2] it was 0%; in assay [3], 4%; in assay [4], 0%; in assay [5], -33%.

Consider `COC(=O)C(C)(C)CCCOc1ccc(OCCCC(C)(C)C(=O)OC)c(F)c1`, for which the Change was -30% in assay [1]; -65% in assay [6]; 0% in assay [2]; 41% in assay [3]; 347% in assay [4].

Take `COC(=O)C(C)(C)CCCOc1ccc(OCCCC(C)(C)C(=O)OC)c(OC)c1`: the Change in assay [1] is given as -26%; in assay [2], 0%; in assay [3], 30%; in assay [4], 566%; in assay [5] it was -31%.

Turning to `CC(C)(Oc1cccc(OC(C)(C)C(=O)O)c1)C(=O)O`, the Change in assay [1], in assay [6], in assay [2], in assay [3] and in assay [7] was 0% throughout.

In the case of `COC(=O)C(C)(C)CCCOc1ccc(OCCCC(C)(C)C(=O)OC)c(C(=O)c2ccccc2)c1`, the Change was 0% in assay [1]; -42% in assay [6]; 43% in assay [2]; 11% in assay [3]; 421% in assay [4].

For `COC(=O)C(C)(C)CCCOc1cccc(OCCCC(C)(C)C(=O)OC)c1N`, the Change is -37% in assay [1]; -42% in assay [6]; -41% in assay [2]; 8% in assay [3]; 46% in assay [7].

`CCC(=O)c1cc(OCCCC(C)(C)C(=O)OC)ccc1OCCCC(C)(C)C(=O)OC`: the Change in assay [1] was 0%; in assay [2], 0%; in assay [3], 40%; in assay [4] it was 723%; in assay [5] it was -57%.

On to `CC(C)(CCCCOc1cccc(OCCCCC(C)(C)C(=O)O)c1)C(=O)O`, for which the Change in assay [1] is on record as -37%; in assay [2], 41%; in assay [3] it was 18%; in assay [4], 317%; in assay [5], -52%.

Regarding `CC(C)(CCCOc1ccc(OCCCC(C)(C)C(=O)O)c(-c2ccc(Cl)cc2)c1)C(=O)O`, the Change in assay [1] is reported as -47%; in assay [6], -78%; in assay [2], -29%; in assay [3], 17%; in assay [7], 224%.

For `COC(=O)C(C)(C)CCCOc1ccc(-c2ccccc2)c(OCCCC(C)(C)C(=O)OC)c1`, the Change in assay [1] is 0%; in assay [2] it was 0%; in assay [3], 6%; in assay [4] it was 40%; in assay [5] it was -25%.

In the case of `CC(O)c1cc(OCCCC(C)(C)C(=O)O)ccc1OCCCC(C)(C)C(=O)O` (stereo not given), the Change is -27% in assay [1]; -70% in assay [6]; 0% in assay [2]; 12% in assay [3]; 525% in assay [7].

In the case of `CC(C)(CCOc1ccc(OCCC(C)(C)C(=O)O)cc1)C(=O)O`, the Change in assay [1] is -33%; in assay [2], 0%; in assay [3], 40%; in assay [4], 370%.

On to `COC(=O)C(C)(C)CCCOc1cccc(OCCCC(C)(C)C(=O)OC)c1C(C)=O`, for which the Change in assay [1] is on record as -38%; in assay [6], -40%; in assay [2], 0%; in assay [3] it was 0%; in assay [7], 0%.

In the case of `COC(=O)C(C)(C)CCCOc1ccc(OCCCC(C)(C)C(=O)OC)c(Br)c1`, the Change in assay [1] is reported as -45%; in assay [2] it was -39%; in assay [3] it was 30%; in assay [4] it was 728%.

`CC(C)(CO)CCCCOc1ccc(OCCCCC(C)(C)CO)cc1`: the Change in assay [1] is recorded as 0%; in assay [6] it was -54%; in assay [2] it was 0%; in assay [3] it was 30%; in assay [7] it was 907%.

Take `CC(C)(CCCOc1ccc(OCCCC(C)(C)C(=O)O)c(C(=O)O)c1)C(=O)O`: the Change in assay [1] is 0%; in assay [2], 0%; in assay [3] it was 0%; in assay [4], 0%; in assay [5] it was -17%.

On to `CC(C)(CCCOc1ccc(C(=O)c2ccccc2)c(OCCCC(C)(C)C(=O)O)c1)C(=O)O`, for which the Change in assay [1] is listed as 0%; in assay [6] it was -10%; in assay [2] it was 57%; in assay [3], 11%; in assay [7] it was 169%.

For the compound `Cc1ccc(-c2cc(OCCCC(C)(C)C(=O)O)ccc2OCCCC(C)(C)C(=O)O)cc1`, the Change was -32% in assay [1]; -42% in assay [6]; -27% in assay [2]; 0% in assay [3]; 66% in assay [7].
